What was measured:
[1] = molecular target: T1, Pancreatic triacylglycerol lipase (Sus scrofa) (UniProt P00591); assay: Inhibition of porcine pancreatic lipase at 4.1 mg/ml under duodenal phase at pH 6.5 using liquid test meal measured after 30 to 90 mins relative to control; settings: time 30-90 min
T1 sequence (whole entry): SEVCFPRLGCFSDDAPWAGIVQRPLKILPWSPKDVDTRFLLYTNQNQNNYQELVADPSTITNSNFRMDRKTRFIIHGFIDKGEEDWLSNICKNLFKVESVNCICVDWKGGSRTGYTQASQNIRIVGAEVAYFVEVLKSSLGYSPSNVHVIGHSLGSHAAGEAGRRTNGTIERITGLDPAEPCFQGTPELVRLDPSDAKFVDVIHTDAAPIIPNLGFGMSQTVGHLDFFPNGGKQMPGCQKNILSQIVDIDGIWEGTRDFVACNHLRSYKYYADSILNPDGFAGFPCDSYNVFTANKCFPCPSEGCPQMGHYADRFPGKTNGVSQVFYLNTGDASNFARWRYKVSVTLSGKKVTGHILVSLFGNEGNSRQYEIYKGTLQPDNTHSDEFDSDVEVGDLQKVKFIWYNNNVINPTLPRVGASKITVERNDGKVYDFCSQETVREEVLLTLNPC

[2] = molecular target: T2, Gastric triacylglycerol lipase (Canis lupus familiaris) (UniProt P80035); assay: Inhibition of recombinant dog gastric lipase at 4.1 mg/ml under gastric phase at pH 5.5 using solid test meal measured up to 30 mins relative to control; settings: time min <=30
T2 sequence (whole entry): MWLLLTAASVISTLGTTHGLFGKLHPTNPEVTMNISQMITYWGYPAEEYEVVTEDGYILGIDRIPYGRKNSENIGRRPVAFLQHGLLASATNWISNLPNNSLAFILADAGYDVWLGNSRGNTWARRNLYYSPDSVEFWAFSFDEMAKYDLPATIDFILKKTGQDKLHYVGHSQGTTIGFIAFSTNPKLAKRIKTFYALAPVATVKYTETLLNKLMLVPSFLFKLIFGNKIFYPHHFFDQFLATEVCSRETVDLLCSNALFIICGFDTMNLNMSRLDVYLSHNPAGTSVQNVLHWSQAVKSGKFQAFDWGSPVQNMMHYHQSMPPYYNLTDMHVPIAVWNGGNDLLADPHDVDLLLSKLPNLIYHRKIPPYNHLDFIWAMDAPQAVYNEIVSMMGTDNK
Summary of the method: (§1)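 Gastric phase: 15 mL liquid or solid test meal (506 mg TAG) premixed with 734 µL of 4.1 mg/mL DMSO stock (2.94 mg, 7.262 µmol), then DGL to 17 µg/mL final, pH 5.5, 37 °C, stirred. Samples at 1, 15, 29 min; residual DGL activity by pH-stat; lipolysis level from TLC-FID of lipid extracts. DMSO-only controls; n = 3.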

Homo sapiens [3] = species on record: Homo sapiens; assay: Inhibition of human pancreatic carboxylesterase preincubated for 30 mins at 25 degreeC
Summary of the method: (§2)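 hCEH (1 mg/mL in 10 mM MES pH 6.5, 150 mM NaCl) pre-incubated 30 min at 25 °C with inhibitor from DMSO stock at various molar excesses, no substrate. Residual activity by pH-stat on tributyrin emulsion at 37 °C in 1 mM Tris-HCl pH 8.0, 100 mM NaCl, 5 mM CaCl2, 1 mM NaTDC. Relative to DMSO-only control; at least triplicate.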

[4] = molecular target: T1, Pancreatic triacylglycerol lipase (Sus scrofa); assay: Inhibition of porcine pancreatic lipase assessed as lipolysis level at 4.1 mg/ml under duodenal phase at pH 6.5 using liquid test meal measured at 90 mins (reference value: 63.6 +/- 2.6 %); design: scale not given: the % may be the effect or the level left
[5] = molecular target: T2, Gastric triacylglycerol lipase (Canis lupus familiaris); assay: Inhibition of recombinant dog gastric lipase at 20:1 molar excess compound concentration preincubated for 30 mins at 25 degreeC relative to control
Homo sapiens [6] = species on record: Homo sapiens; assay: Inhibition of human pancreatic carboxylesterase at 20:1 molar excess compound concentration preincubated for 30 mins at 25 degreeC relative to control; summary of the method: as §2
[7] = molecular target: T2, Gastric triacylglycerol lipase (Canis lupus familiaris); assay: Inhibition of recombinant dog gastric lipase assessed as lipolysis level at 4.1 mg/ml under gastric phase at pH 5.5 using solid test meal measured up to 30 mins (reference value: 13 +/- 1.2 %); design: scale not given: the % may be the effect or the level left; settings: time min <=30; summary of the method: as §1
[8] = molecular target: T1, Pancreatic triacylglycerol lipase (Sus scrofa); assay: Inhibition of porcine pancreatic lipase assessed as lipolysis level at 4.1 mg/ml under duodenal phase at pH 6.5 using solid test meal measured at 45 mins (reference value: 24.7 +/- 0.87 %); design: scale not given: the % may be the effect or the level left
[9] = molecular target: T3, Pancreatic lipase-related protein 2 (Cavia porcellus) (UniProt P81139); assay: Inhibition of recombinant guinea pig PL-RP2 expressed in Aspergillus oryzae at 4:1 molar excess compound concentration preincubated for 30 mins at 25 degreeC relative to control
T3 sequence (whole entry): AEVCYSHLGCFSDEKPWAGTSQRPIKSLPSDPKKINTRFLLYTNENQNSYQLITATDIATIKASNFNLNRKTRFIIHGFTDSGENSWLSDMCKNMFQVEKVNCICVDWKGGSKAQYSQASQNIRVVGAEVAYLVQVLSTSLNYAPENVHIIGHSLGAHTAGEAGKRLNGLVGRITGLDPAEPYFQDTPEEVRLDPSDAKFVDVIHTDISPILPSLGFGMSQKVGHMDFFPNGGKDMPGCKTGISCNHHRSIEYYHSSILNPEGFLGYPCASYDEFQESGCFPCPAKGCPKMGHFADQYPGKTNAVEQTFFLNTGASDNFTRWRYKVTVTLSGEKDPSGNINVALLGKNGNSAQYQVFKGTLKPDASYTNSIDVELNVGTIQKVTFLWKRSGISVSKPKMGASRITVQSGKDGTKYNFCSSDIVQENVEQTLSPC

[10] = molecular target: T2, Gastric triacylglycerol lipase (Canis lupus familiaris); assay: Inhibition of recombinant dog gastric lipase at 4.1 mg/ml under gastric phase at pH 5.5 using liquid test meal measured up to 30 mins relative to control; settings: time min <=30; summary of the method: as §1
[11] = molecular target: T1, Pancreatic triacylglycerol lipase (Sus scrofa); settings: dose 4.9 mg/ml, time 30-90 min
[12] = molecular target: T1, Pancreatic triacylglycerol lipase (Sus scrofa); settings: dose 4.9 mg/ml, time 30-90 min; remark: listed apart in the source
[13] = molecular target: T1, Pancreatic triacylglycerol lipase (Sus scrofa); settings: dose 4.9 mg/ml, time 30-90 min; remark: listed apart in the source
[14] = molecular target: T2, Gastric triacylglycerol lipase (Canis lupus familiaris); assay: Inhibition of recombinant dog gastric lipase assessed as lipolysis level at 4.9 mg/ml under gastric phase at pH 5.5 using liquid test meal measured up to 30 mins (reference value: 22.3 +/- 1.4 %); design: scale not given: the % may be the effect or the level left; settings: time min <=30
Summary of the method: (§3)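 In vitro two-phase digestion at 37 °C, 1,000 rpm: 15 mL liquid or solid test meal (506 mg TAG) was premixed with 7.262 µmol inhibitor in DMSO (DMSO-only control). Gastric phase: DGL 17 µg/mL final, pH 5.5. Duodenal phase from 30 min: pancreatic extract plus bovine bile added (PPL 250 µg/mL, bile salts 4.0 mM), pH 6.25. Lipids in samples were quantified by TLC-FID; LL% is (MAG+FFA) relative to 3×initial TAG; n = 3.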

[15] = molecular target: T2, Gastric triacylglycerol lipase (Canis lupus familiaris); assay: Inhibition of recombinant dog gastric lipase assessed as lipolysis level at 4.9 mg/ml under gastric phase at pH 5.5 using solid test meal measured up to 30 mins (reference value: 13 +/- 1.2 %); design: scale not given: the % may be the effect or the level left; settings: time min <=30; summary of the method: as §3

SMILES | inhibition [1] [%] | inhibition [2] [%] | XI50 (Homo sapiens [3]) [molar excess] | Activity [4] [%] | inhibition [5] [%] | inhibition (Homo sapiens [6]) [%] | Activity [7] [%] | Activity [8] [%] | inhibition [9] [%] | inhibition [10] [%] | inhibition [11] [%] | inhibition [12] [%] | inhibition [13] [%] | Activity [14] [%] | Activity [15] [%]
O=c1oc(OCCOCc2ccccc2)nn1-c1cccc(Oc2ccccc2)c1 | 5.6 | 97.2 | 1.42 | 55.3 | 91.5 | 71.5 | 3.1 | 20.6 | 60.6 | 100 | – | – | – | – | –
CCCCCCCCCCC[C@@H](C[C@@H]1OC(=O)[C@H]1CCCCCC)OC(=O)[C@@H](CC(C)C)NC=O | – | – | – | – | – | – | – | – | – | – | 85.2 | 86.6 | 100 | 0 | 2.1

Reference: ChEMBL document CHEMBL4715754, “Slowing down fat digestion and absorption by an oxadiazolone inhibitor targeting selectively gastric lipolysis” (2016)
